Screening data from PubChem.
PfM18AAP inh – PfM18AAP inhibitors, malaria aminopeptidase, primary screen, biochemical, QFRET, recombinant enzyme. M18 aspartyl aminopeptidase (Plasmodium falciparum 3D7). H-Glu-NHMec fluorogenic cleavage. inhibition, % at 7.35 µM. 290,000 tested, 1.2% active. AID 1822, 2009;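 active means inhibition above the campaign mean inhibition over all tested compounds plus 3 SD, cut at about 28% in these data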;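 further: 0% = plate median of test compound wells and 100% = 2 mM ZnCl2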
Runt-CBFb FRET – inhibitors of RUNX1 Runt–CBFb binding, primary screen, biochemical, FRET, Cerulean-Runt, Venus-CBFb, uHTS. inhibition, % at 20 µM. 220,000 tested, 0.46% active. Cerulean-Runt/Venus-CBFb FRET ratio 530/480, 1 h;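 active means inhibition over about 50% at 20 µM in the single-dose screen, limit read from the data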;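 further: 0% = DMSO wells and 100% = excess unlabeled CBFb competitor control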
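Reagent – Venus-CBFb binding partner, 100 nM · Assay system – Cerulean-tagged RUNX1 Runt domain (FRET donor) fusion protein · Input – 100 nM per protein · Incubation – two 1 h room-temperature incubations shielded from light · Measured by – FRET fluorescence · Medium – Tris buffer pH 7.5 with salts and BSA · Benchmarks – unlabeled CBFb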
RBBP9 inhibitor – human RBBP9 inhibitors, primary screen, biochemical, fluorescence polarization, FP-Rh probe, HTS; recombinant RBBP9; inhibition, % at 7.94 µM; 220,000 tested, 0.2% active; AID 1515, 2009;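 active means inhibition above the campaign mean of all tested compounds plus 3 SD, cut at about 14% in these data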;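 further: plate controls were DMSO wells with RBBP9 for no effect and wells lacking RBBP9 protein for full effect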
Target sequence (O75884 whole entry, looked up): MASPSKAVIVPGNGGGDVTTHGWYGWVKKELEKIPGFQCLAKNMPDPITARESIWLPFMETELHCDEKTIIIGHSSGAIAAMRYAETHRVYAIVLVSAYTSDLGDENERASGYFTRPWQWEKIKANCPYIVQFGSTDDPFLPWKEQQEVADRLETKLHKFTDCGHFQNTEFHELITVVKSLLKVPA
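Test system – recombinant human RBBP9 · Input – RBBP9 2.5 µM in dispensing solution, pre-mixing · Medium – Tris buffer pH 8.0, NaCl, Pluronic · Schedule – preincubation 30 min plus labeling 45 min at 25 °C · Measured by – fluorescence polarization · Measure – % inhibition · Controls – DMSO and no-protein wells · Replicates – one well per compound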
Hck-Nef inh – inhibitors of Nef-activated human Hck kinase, primary screen, biochemical, Z-Lyte FRET, 384-well, Hck-YEEI. 220,000 tested, 0.68% active. inhibition, % at 20 µM. Recombinant Hck-YEEI plus Nef, Z-Lyte FRET kinase assay. Tyrosine-protein kinase HCK (Homo sapiens), P08631;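 active means Hck-Nef kinase inhibition above about 50%, limit read from the data; inactive means inhibition below that limit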;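 further: 0% = DMSO with Hck plus Nef and 100% = Hck alone without Nef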
Runt-SMMHC FRET – inhibitors of RUNX1 Runt–CBFb-SMMHC binding, primary screen, biochemical, FRET, Cerulean-Runt, Venus-CBFb-SMMHC, uHTS. Runt-related transcription factor 1 (Homo sapiens) + Core-binding factor subunit beta …. Cerulean-Runt/Venus-CBFb-SMMHC FRET ratio 530/480, 1 h. inhibition, % at 20 µM. 220,000 tested, 0.74% active. AID 1434, 2008;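 active means mean inhibition across duplicate retests at 20 µM reaching about 50%, limit read from the data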;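 further: 0% = DMSO wells and 100% = wells with excess untagged CBFb-SMMHC; inhibitors lower the FRET ratio by blocking Runt binding to CBFb-SMMHC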
RanGTP-Imp inh – inhibitors of RanGTP-importin-beta interaction, primary screen, biochemical, FRET, CFP-Ran, YFP-importin-beta, homogeneous; Ran GTPase (GTP-bound) - importin-beta complex; cell-free CFP-Ran/YFP-importin-beta FRET ratio; inhibition, % (concentration not given with the values); 300,000 tested, 1.1% active; AID 2216, 2009;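 active means more than half of the replicate wells show a fall in the fluorescence ratio signal beyond about 16%, limit read from the data, passing the limit was not always enough; inconclusive means exactly half of the replicate wells pass the set limit; inactive means fewer than half of replicates pass the limit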;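 further: 0% = DMSO wells and 100% = Ran loaded with GDP instead of GTP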
Hck Nef conf – retest of Hck:Nef kinase inhibitor hits, confirmation, biochemical, Z-Lyte FRET, 384-well, p-Tyr peptide counterscreen | shares compounds with Hck-Nef inh | Recombinant Hck-YEEI:Nef, Z-Lyte FRET kinase assay | calls only at 10 µM | 1,300 tested, 28% active;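 active means average inhibition of at least 50%, with Z-scores no higher than 3 in both the phospho-tyrosine peptide and fluorescence counterscreens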
Active calls of the source: *; i = inactive; u = inconclusive; x = no result given; + = active, no number. Compounds with a hit are over-represented: about 2.9% of the library has one in this group of screens.

SMILES	PfM18AAP inh	Runt-CBFb FRET	RBBP9 inhibitor	Hck-Nef inh	Runt-SMMHC FRET	RanGTP-Imp inh	Hck Nef conf
CCOc1ccc(/C=C2\SC(=S)N(NS(=O)(=O)c3ccc(C)cc3)C2=O)cc1OC	-1	-10	-9	51*	-13	2	+
O=C(CN1CCN(c2ccc(O)cc2)CC1)Nc1cc([N+](=O)[O-])ccc1Cl	33*	8	-11	4	7	-2	x
Cc1[nH]c2ccccc2c1C(=O)CSc1nc2ncc(Cl)cc2[nH]1	-8	-3	-2	72*	-10	-4	+
CC1(C)CC(=O)C=C(Nc2ccc(OCC(F)(F)C(F)F)cc2)C1	-4	-2	-5	1	0	30*	x
COc1ccc(NS(=O)(=O)c2cccc(C(=O)N/N=C(\C)c3ccc(-n4ccnc4)cc3)c2)cc1	-7	2	-22	59*	-8	-2	i
COc1cccc(N2CC(C(=O)Nc3nnc(SCC(=O)Nc4cc(C)on4)s3)CC2=O)c1 (stereo unspecified)	8	-9	6	52*	-6	-4	+
COc1cc(/C=C2\CCCc3c2nc2ccccc2c3C(=O)O)cc(Br)c1O	13	x	x	x	x	0	x
C/C(=N/NC(=O)c1cc2ccccc2cc1O)C1C(=O)c2ccccc2C1=O	21	-3	-2	82*	-16	-3	+
O=C(O)CCC(=O)NNc1nc(-c2ccccc2)c2cc(Cl)ccc2n1	30*	x	x	x	x	4	x
CCc1ccc(NC(=O)[C@H](C)NC(=O)C2CCN(C(=O)[C@@H](N)C(C)C)CC2)cc1	4	x	x	x	x	-2	x
O=C(NCCS(=O)(=O)NC1CCCCC1)c1ccc2c(c1)OCO2	x	x	x	x	x	1	x
CCCCNC(=O)NNC(=O)c1ccoc1C	26	0	-10	-2	1	4	x
CC(C)(C)c1ccc(/C=C2\Oc3cc(O)ccc3C2=O)cc1	-3	x	x	x	x	3	x
Cc1ccc2nc(NC(=O)c3cccc(-c4cc5ccccc5oc4=O)c3)sc2c1	-11	-7	-10	63*	-2	-2	i
CCOC(=O)c1ccc(Nc2ncnc3nc[nH]c23)cc1	-3	-2	-1	6	2	-2	x
Cc1ccc(CNC(=O)CCC(=O)n2ncc3cc(C)ccc32)cc1	2	x	x	x	x	4	x
CC(CN1CCCCC1)OC(=O)c1ccco1 (stereo unspecified)	-2	x	x	x	x	5	x
CCCn1c2ccccc2c2cnn(CC(=O)NCCN(CC)CC)c(=O)c21	-2	x	x	x	x	0	x
Cc1ccc(NC(=O)C2CCN(c3ncnc4c3nc3n4CCCCC3)CC2)nc1	3	x	x	x	x	-1	x
C=CCn1c(SCC(=O)Nc2ccc(-c3nc4ccc(C)cc4s3)cc2)nnc1-c1ccccc1	-7	4	-7	78*	2	4	+
O=C(/C=C/c1ccco1)NC(=S)Nc1ccccc1O	10	-18	-2	54*	-82	-4	+
COC(=O)C1CCN(Cc2cn(-c3ccccc3)nc2-c2ccc3c(c2)OCO3)CC1	7	1	-7	6	-2	0	x
CN(C(=O)c1sc2nc(N3CCOCC3)c3c(c2c1N)CCCC3)c1ccccc1	10	15	-4	53*	7	5	i
Cc1ccc(-c2nc(N)s[n+]2-c2ccccc2)cc1	1	9	-2	101*	65*	6	+
O=C1CC2(CCN(C(=O)COc3ccc(Cl)cc3)CC2)Oc2ccccc21	x	x	x	x	x	-3	x
SMILES	PfM18AAP inh	Runt-CBFb FRET	RBBP9 inhibitor	Hck-Nef inh	Runt-SMMHC FRET	RanGTP-Imp inh	Hck Nef conf
CC1=NOC(=O)/C1=C\c1ccc(-c2ccc(Br)cc2)o1	3	x	6	113*	24	1	i
COC(=O)c1cc(Cn2nc(C(=O)O)c3ccccc3c2=O)oc1C	-8	x	x	x	x	4	x
COc1ccc(S(=O)(=O)Nc2cc3c(cc2C(C)=O)OCO3)cc1	4	x	-10	54*	x	0	i
CC(Oc1ccc(-n2cnnn2)cc1)C(=O)O (stereo unspecified)	3	1	-3	75*	-5	-2	i
N#Cc1cnc(NCc2ccc(Cl)cc2Cl)nc1	8	x	x	x	x	-2	x
O=C(/C=C\c1ccco1)NC(=S)Nc1ccccc1O	20	-6	-2	59*	-10	2	i
Cc1ccc(NC(=S)N2CCN(Cc3ccccc3)CC2)cc1	-2	-2	-5	25	2	0	x
COc1cc(/C=C(/NC(=O)c2ccccc2)C(=O)N2CCOCC2)c([N+](=O)[O-])cc1OC	17	x	x	x	x	-2	x
CCOc1ccccc1NC(=O)C1CCCN(S(=O)(=O)c2ccc(-n3cnnn3)cc2)C1 (stereo unspecified)	-2	x	x	x	x	-4	x
Oc1ccc(/C=N/Nc2ncnc3nc[nH]c23)cc1	3	1	-5	95*	-8	4	+
COc1ccc(OC)c(NC(=O)c2ccccc2SC)c1	-14	-2	4	2	1	-1	x
Clc1ccc(-n2nnnc2-c2cnc3ccccc3c2-c2ccccc2)cc1	3	-3	-2	11	5	-1	x
C/C(=N\NC(=O)C(=O)N/N=C(\C)c1cccc(O)c1)c1cccc(O)c1	11	-1	-4	22	-3	-6	x
C/C(=N/NC(=O)c1ccncc1)c1ccccc1	6	x	x	x	x	3	x
O=C(O)c1ccccc1/C=N/NC(=O)c1cc(-c2ccco2)nc2ccccc12	11	14	-6	71*	19	-7	+
CC(C)(C)n1nc(-c2ccc(Cl)cc2)c2c(N)ncnc21	-3	-6	-2	105*	-4	u	+
O=C(N/N=C/c1c(F)cccc1Cl)C1CC1	-5	x	x	x	x	-2	x
